The source made the active and inactive calls. No cut-off for these calls is given here. Where only a bound is given, the exact number is not on record here.

For orientation: inhibition means the percentage by which the read-out fell short of the control. Read a low inhibition as little suppression. A word on the EC50: it is the midpoint of the concentration-response curve. The low end stands for higher potency in that assay, the high end for lower potency in that assay. The EC90 is the point of the concentration-response curve where the effect stands at 90%. Low readings indicate an effect from little substance, high ones a need for much substance. Usually IC50 stands for the concentration that inhibits the measured activity by half. A high value points to lower potency.

The test system of assay [1] is SVR. The assay is described as follows: Antiproliferative activity against mouse SVR cells at 10 ug/mL after 72 hrs. Format: functional. Put shortly:
(§1)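 Immortalized endothelial SVR cells were seeded at 10^4 per well in 24-well dishes. The next day, the medium was replaced with fresh medium containing compound or controls. Cells were incubated for 72 h at 37 °C. Cell number was counted in triplicate with a Coulter counter, and results were expressed as percent inhibition of proliferation.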

For assay [2], the system named is SVR. The assay can be described thus: Antiproliferative activity against mouse SVR cells at 15 ug/mL after 72 hrs. It is filed as functional. Put shortly: as §1
Assay [3] has as its system Human immunodeficiency virus 1. The assay can be described thus: Antiviral activity against HIV1 in human PBM cells. Format: functional, organism-based. The settings on record: Human immunodeficiency virus 1, PBMC.
Assay [4] is described as follows: Cytotoxicity against human PBM cells. Format: cell-based. The note with it: PBMC.
For a further assay, the system named is CCRF-CEM. The assay can be described thus: Cytotoxicity against human CEM cells. Format: cell-based.
Another assay concerns Vero. The assay is described as follows: Cytotoxicity against Vero cells. It is filed as cell-based. The settings on record: Chlorocebus sabaeus.
The subject of assay [5] is SVR. The assay is described as follows: Inhibition of tumor growth in SVR cells bearing mouse up to 100 mg/kg, ip after 30 days. Set-up: dose 100 mg/kg. Format: functional, organism-based. The gist of the method: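 Nude male mice, 6 weeks old, were inoculated in the flank with SVR cells. Once tumors were visible, about 1 week after inoculation, mice received 3 mg/day intraperitoneally or vehicle control. Treatment ran up to 100 mg/kg for 30 days. Tumor growth and toxicity were compared against vehicle-treated mice.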

Take `C=CCc1cc(Cc2ccc(O)c(CC=C)c2)ccc1O`: the inhibition at 10 µg/mL with SVR [1] stood at 75%. The same compound showed an inhibition at 15 µg/mL in the assay on SVR [2] of 74%. The compound further gave an EC50 in assay [3] of 13.6 µM. The compound also came in with an EC90 in assay [3] of 35.1 µM. In addition, the IC50 in assay [4] is 33.7 µM; with CCRF-CEM it was 15.1 µM; in the assay on Vero, 1.9 µM.
`C=CCc1cc(-c2ccc(O)c(CC=C)c2)ccc1O`: the inhibition at 10 µg/mL with SVR [1] came to 45%. In the assay on SVR [2], this compound returned an inhibition at 15 µg/mL of 56%. The same compound came in with an EC50 in assay [3] of 19.4 µM. Besides, the IC50 in assay [4] is > 100 µM; in the assay on CCRF-CEM, 23 µM; in the assay on Vero, 83.2 µM.
Consider `C=CCc1cc(-c2ncc(O)cn2)ccc1O`, for which, in the assay with SVR [1], the inhibition at 10 µg/mL worked out at 4.4%. In addition, the inhibition at 15 µg/mL in the assay with SVR [2] turned out to be 10%. Besides, in assay [3], the concentration for a half-maximal effect (EC50) was > 100 µM. The EC90 in assay [3] is > 100 µM. Besides, the IC50 in assay [4] is 31.9 µM; in the assay with CCRF-CEM, > 100 µM; with Vero, > 100 µM.
Compound `C=CCc1cc(C(c2ccc(O)c(CC=C)c2)c2ccccn2)ccc1O` yielded an inhibition at 10 µg/mL in the assay on SVR [1] of 25%. This compound registered an inhibition at 15 µg/mL with SVR [2] of 46%. Besides, the EC50 in assay [3] was 35 µM. This compound also had a 90% effect concentration (EC90) in assay [3] of 67.2 µM. Moreover, the IC50 came out at 16.8 µM in assay [4], 16.5 µM in the assay with CCRF-CEM and 14.8 µM with Vero.
`C=CCc1cccc(-c2cccc(CC=C)c2O)c1O`: in the assay on SVR [1], the inhibition at 10 µg/mL amounted to 41%. The inhibition at 15 µg/mL in the assay on SVR [2] was determined as 57%. The compound further returned a 50% effective concentration (EC50) in assay [3] of 34.8 µM. In assay [3], this compound gave an EC90 of 63 µM. The IC50 in assay [4] worked out at 45.9 µM; in the assay with CCRF-CEM, 10.4 µM; with Vero, 19.8 µM.
Regarding `C=CCc1cc(C(C)(C)c2ccc(O)c(CC=C)c2)ccc1O`, testing at 10 µg/mL with SVR [1] gave an inhibition of 33%. Also, the inhibition at 15 µg/mL in the assay with SVR [2] is 57%. The midpoint of the response in assay [3], the EC50, lay at 4.1 µM. For the same compound, in assay [3], the EC90 came out at 47.3 µM. The IC50 was > 100 µM in assay [4], 5.8 µM in the assay with CCRF-CEM and 13 µM in the assay on Vero.
Take `C=CCc1cc(-c2cccc(CC=C)c2O)ccc1O`: the inhibition at 10 µg/mL in the assay on SVR [1] is 74%. The inhibition at 15 µg/mL with SVR [2] is 81%. The midpoint of the response in assay [3], the EC50, lay at 23.4 µM. The compound also showed an EC90 in assay [3] of 81 µM. Moreover, the IC50 in assay [4] turned out to be 36.7 µM; with CCRF-CEM, 17.9 µM; with Vero, 11.4 µM.
Consider `C=CCc1cc(/C(CC)=C(\CC)c2ccc(O)c(CC=C)c2)ccc1O`, for which, in the assay with SVR [1], the inhibition at 10 µg/mL was determined as 68%. The inhibition at 15 µg/mL with SVR [2] came out at 89%. In assay [3], a half-maximal effect (EC50) was put at 9.5 µM. In addition, in assay [3], the EC90 worked out at 30.9 µM. For the same compound, the results for the IC50 (in assay [4]; in the assay with CCRF-CEM; with Vero) were > 100 µM, 3.4 µM and 3.7 µM, respectively. Moreover, the outcome in the assay on SVR [5] was inactive.
On to `C=CCc1ccc(O)c(-c2cc(CC=C)ccc2O)c1` [MAGNOLOL], for which, in the assay on SVR [1], at 10 µg/mL the inhibition was 60%. At 15 µg/mL the inhibition in the assay with SVR [2] was 77%. This compound also showed an EC50 in assay [3] of 69.3 µM. The EC90 in assay [3] is > 100 µM. Further, the results for the IC50 (in assay [4]; with CCRF-CEM; in the assay on Vero) were 38.6 µM, 99.5 µM and 50.6 µM, respectively.
For `C=CCc1ccc(O)c(-c2ccc(O)c(CC=C)c2)c1` [HONOKIOL], testing at 10 µg/mL in the assay on SVR [1] gave an inhibition of 60%. Besides, the inhibition at 15 µg/mL with SVR [2] was 85%. This compound displayed an EC50 in assay [3] of 3.3 µM. The IC50 in assay [4] is 16.1 µM; in the assay with CCRF-CEM, 10.9 µM; in the assay on Vero, 22.5 µM.
Regarding `C=CCc1cc(C2(c3ccc(O)c(CC=C)c3)CCCCC2)ccc1O`, testing at 10 µg/mL in the assay on SVR [1] gave an inhibition of 63%. This compound also came in with an inhibition at 15 µg/mL in the assay on SVR [2] of 79%. A half-maximal effect in assay [3] (EC50) was put at 36.5 µM. The same compound displayed an EC90 in assay [3] of 67.2 µM. In addition, the IC50 in assay [4] amounted to 55.4 µM; with CCRF-CEM, 11 µM; in the assay with Vero, 12.5 µM.
As to `C=CCc1cc(C(=C(Cl)Cl)c2ccc(O)c(CC=C)c2)ccc1O`, the inhibition at 10 µg/mL in the assay on SVR [1] amounted to 54%. Also, the inhibition at 15 µg/mL in the assay on SVR [2] is 76%. In assay [3], this compound had an EC50 of 14.3 µM. In addition, it took 48.8 µM to reach the 90% level in assay [3] (EC90). Also, the IC50 in assay [4] is 43.6 µM; in the assay on CCRF-CEM, 17.1 µM; in the assay with Vero, 12.1 µM.

(Values after ChEMBL document CHEMBL1146206, “Synthesis, cytotoxicity, and antiviral activities of new neolignans related to honokiol and magnolol” (Bioorg Med Chem Lett, 2007).)
